Measurements taken from ChEMBL document CHEMBL2321682, “Synthesis and Anti-inflammatory Evaluation of Novel Benzimidazole and Imidazopyridine Derivatives” (ACS Med Chem Lett, 2013).

Tests used:
RAW264.7 [1] = assay: Inhibition of LPS-induced TNF-alpha secretion in mouse RAW264.7 cells at 10 uM pretreated for 2 hrs prior to LPS addition measured after 22 hrs by ELISA; assay type: functional
In short: (§1)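 RAW 264.7 macrophages seeded at 4.0 × 10^5/plate overnight (37 °C, 5% CO2), pretreated 2 h with 10 μM compound (omeprazole as comparator), then LPS 0.5 μg/mL for 22 h. TNF-α and IL-6 in medium measured by ELISA, normalized to total cellular protein.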

RAW264.7 [2] = assay: Inhibition of LPS-induced IL-6 secretion in mouse RAW264.7 cells at 10 uM pretreated for 2 hrs prior to LPS addition measured after 22 hrs by ELISA; assay type: functional; in short: as §1
RAW264.7 [3] = assay: Inhibition of LPS-induced TNF-alpha secretion in mouse RAW264.7 cells pretreated for 2 hrs prior to LPS addition measured after 22 hrs by ELISA; assay type: functional, cell-based
In short: (§2)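 Dose–response for IC50. RAW264.7 cells were seeded at 1.2 × 10^6/plate overnight at 37 °C, 5% CO2. They were pretreated 2 h with 1.0, 5.0 or 10 μM compound, then given LPS 0.5 μg/mL for 22 h. Medium TNF-α or IL-6 was quantified by ELISA and normalized to total protein.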

RAW264.7 [4] = assay: Inhibition of LPS-induced IL-6 secretion in mouse RAW264.7 cells pretreated for 2 hrs prior to LPS addition measured after 22 hrs by ELISA; assay type: functional, cell-based; in short: as §2
Mus musculus [5] = assay: Antiinflammatory activity against LPS-induced C57BL/6 mouse sepsis model assessed as increase in survival rate at 15 mg/kg, iv administered 15 mins after LPS injection measured for 7 days; assay type: functional
In short: (§3)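 Mice received LPS 20 mg/kg iv. Test agent was given iv as its HCl salt at 15 mg/kg, either 15 min after LPS (line 1, therapeutic) or 15 min before LPS (line 2, preventive). Survival and body weight were recorded daily for 7 days. Data pool two experiments, n = 12 per group, compared with the LPS-alone group.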

Mus musculus [6] = assay: Antiinflammatory activity against LPS-induced C57BL/6 mouse sepsis model assessed as increase in survival rate at 15 mg/kg, iv administered 15 mins prior to LPS injection measured for 7 days; assay type: functional; in short: as §3
[7] = Cytotoxicity against human HL7702 cells assessed as inhibition of cell viability at 20 uM after 24 to 72 hrs by MTT assay; assay type: cell-based; settings: l02, 20 µM
In short: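 Human normal liver HL-7702 cells exposed to 20 μM compound for 24, 48 and 72 h; viability read by MTT.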

Compound: CCCn1c(-c2ccccc2Br)nc2ccc(N3CCN(C)CC3)nc21
- inhibition at 10 µM (RAW264.7 [1]): 50%

Compound: CCN(CC)CCn1c(-c2ccccc2OC)nc2cc(Cl)ccc21
- inhibition at 10 µM (RAW264.7 [1]): 50%

Compound: Cc1ccc(-c2nc3ccc(N4CCN(C)CC4)nc3[nH]2)s1
- inhibition at 10 µM (RAW264.7 [1]): 50%

Compound: CCCn1c(-c2ccccc2F)nc2ccc(N3CCN(C)CC3)nc21
- inhibition at 10 µM (RAW264.7 [1]): 50%

Compound: COc1ccccc1-c1nc2ccc(N3CCN(C)CC3)nc2[nH]1
- inhibition at 10 µM (RAW264.7 [1]): 50%

Compound: CCCn1c(-c2c[nH]c3ccccc23)nc2ccc(N3CCN(C)CC3)nc21
- inhibition at 10 µM (RAW264.7 [2]): 81.4%
- IC50 (RAW264.7 [3]): 14.2 µM
- inhibition (RAW264.7 [3]): Dose-dependent effect
- IC50 (RAW264.7 [4]): 4.3 µM
- inhibition (RAW264.7 [4]): Dose-dependent effect
- inhibition at 10 µM (RAW264.7 [1]): 64.8%

Compound: CCCn1c(-c2ccc(C)s2)nc2ccc(N3CCOCC3)nc21
- inhibition at 10 µM (RAW264.7 [1]): 50%

Compound: CCCn1c(-c2ccc(C)s2)nc2ccc(N3CCN(C)CC3)nc21
- inhibition at 10 µM (RAW264.7 [2]): > 50%
- IC50 (RAW264.7 [3]): 7.25 µM
- inhibition (RAW264.7 [3]): Dose-dependent effect
- IC50 (RAW264.7 [4]): 2.81 µM
- inhibition (RAW264.7 [4]): Dose-dependent effect
- inhibition at 10 µM (RAW264.7 [1]): 50%

Compound: CCCn1c(-c2c[nH]c3ncccc23)nc2ccc(N3CCN(C)CC3)nc21.Cl
- Activity (Mus musculus [5]): 50%
- Activity (Mus musculus [6]): 50%

Compound: CCCn1c(-c2c[nH]c3ccc(Br)cc23)nc2ccc(N3CCN(C)CC3)nc21
- inhibition at 10 µM (RAW264.7 [2]): > 50%
- Activity [7]: Toxic
- IC50 (RAW264.7 [3]): 1.99 µM
- inhibition (RAW264.7 [3]): Dose-dependent effect
- IC50 (RAW264.7 [4]): 1.21 µM
- inhibition (RAW264.7 [4]): Dose-dependent effect
- inhibition at 10 µM (RAW264.7 [1]): 50%

Compound: CCCn1c(-c2ccccc2OC)nc2ccc(N3CCN(C)CC3)nc21
- inhibition at 10 µM (RAW264.7 [1]): 50%

Compound: CN1CCN(c2ccc3nc(-c4c[nH]c5ccccc45)[nH]c3n2)CC1
- inhibition at 10 µM (RAW264.7 [1]): 50%

Compound: CCCn1c(-c2cn(C)c3ccccc23)nc2ccc(N3CCN(C)CC3)nc21
- inhibition at 10 µM (RAW264.7 [1]): 50%

Compound: CCCn1c(-c2c[nH]c3ncccc23)nc2ccc(N3CCN(C)CC3)nc21 [listing 1 of 2 here]
- inhibition at 10 µM (RAW264.7 [2]): > 50%
- Activity [7]: Non-toxic
- IC50 (RAW264.7 [3]): 4.79 µM
- IC50 (RAW264.7 [4]): 1.62 µM
- inhibition at 10 µM (RAW264.7 [1]): 50%

Compound: CCCn1c(-c2ccc(OCCCN(C)C)cc2)nc2ccc(N3CCN(C)CC3)nc21
- inhibition at 10 µM (RAW264.7 [2]): > 50%
- Activity [7]: Non-toxic
- IC50 (RAW264.7 [3]): 12.4 µM
- inhibition (RAW264.7 [3]): Dose-dependent effect
- IC50 (RAW264.7 [4]): 3.28 µM
- inhibition (RAW264.7 [4]): Dose-dependent effect
- inhibition at 10 µM (RAW264.7 [1]): 50%

Compound: CCCn1c(-c2c[nH]c3ncccc23)nc2ccc(N3CCN(C)CC3)nc21 [listing 2 of 2 here]
- inhibition (RAW264.7 [3]): Dose-dependent effect
- inhibition (RAW264.7 [4]): Dose-dependent effect

Compound: CCCn1c(-c2cn(C)c3ccccc23)nc2ccc(N3CCOCC3)nc21
- inhibition at 10 µM (RAW264.7 [1]): 50%
